Test [1] has as its system Mus musculus. Put plainly: Inhibition of VEGF and FGF-stimulated angiogenesis in mouse at 90 mg/kg by Matrigel plug assay. The format is functional, organism-based. On the set-up: dose 90 mg/kg. An outline of the steps: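 Matrigel with VEGF and basic FGF injected subcutaneously into mice and left 10 days while new vessels grew in. Compound given at 90 mg/kg/day. Vessel ingrowth was judged by the red colour of the plug and by MAS-trichrome staining of plug slices.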

Test [2] deals with AEC. The test is described as follows: Antiproliferative activity against BAEC. The note with it: Bos taurus.
In test [3] the test system is Mus musculus. Put plainly: Ulceration in mouse at 90 mg/kg. It counts as functional, organism-based. On the set-up: dose 90 mg/kg. Summed up:
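Mice in the VEGF/bFGF matrigel-plug study were dosed at 90 mg/kg/day and their skin was inspected for ulceration.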

In test [4] the target is Methionine aminopeptidase 2 (Homo sapiens) (UniProt P50579). Put plainly: Inhibition of human MetAP2 at 100 uM.
Chain of Methionine aminopeptidase 2 (Homo sapiens) (P50579 2-478 limits assumed): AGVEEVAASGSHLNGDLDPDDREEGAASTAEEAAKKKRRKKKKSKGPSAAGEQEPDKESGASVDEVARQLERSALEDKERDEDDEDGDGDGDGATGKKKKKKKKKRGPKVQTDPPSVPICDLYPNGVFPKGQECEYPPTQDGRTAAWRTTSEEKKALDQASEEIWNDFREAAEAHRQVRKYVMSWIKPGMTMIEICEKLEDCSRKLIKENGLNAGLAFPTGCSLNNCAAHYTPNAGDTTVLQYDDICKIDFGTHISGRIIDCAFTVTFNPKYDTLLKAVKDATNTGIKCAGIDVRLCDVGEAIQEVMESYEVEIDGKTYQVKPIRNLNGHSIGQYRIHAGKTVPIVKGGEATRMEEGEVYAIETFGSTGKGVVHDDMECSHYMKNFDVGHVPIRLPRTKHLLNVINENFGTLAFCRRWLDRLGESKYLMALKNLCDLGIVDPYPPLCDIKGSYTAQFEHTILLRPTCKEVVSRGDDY
The test system of test [5] is AEC. The test is described as follows: Antiproliferative activity against BAEC at 100 uM. The format is functional, cell-based. The note with it: Bos taurus.
Test [6] relates to Mus musculus. Put plainly: Ulceration in mouse at 30 mg/kg. The format is functional, organism-based. On the set-up: dose 30 mg/kg.
For test [7], the system named is Mus musculus. The test is described as follows: Inhibition of VEGF and FGF-stimulated angiogenesis in mouse at 30 mg/kg by Matrigel plug assay. On the set-up: dose 30 mg/kg. The format is functional, organism-based. An outline of the steps: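 Mice received subcutaneous matrigel containing VEGF and basic FGF, with the agent dosed at 30 mg/kg/day. After 10 days, vessel ingrowth into the plug was judged by the plug's red colour and by MAS-trichrome staining of matrigel slices to visualize blood vessels.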

The source made the active and inactive calls. No cut-off for these calls is given here.

In general, IC50 refers to the point on the concentration scale where inhibition reaches its midpoint. A high value points to weaker potency. Turning to `CO[C@]12C(=O)CC[C@@]1(CO)C2[C@@]1(C)O[C@@H]1CC=C(C)C` (stereo not given in full) [FUMARRANOL], the result in the test with Mus musculus [1] was Active. In the test with AEC [2], this compound yielded an IC50 of 34 nM. The result with Mus musculus [3] was inactive. In the test on AEC [2], `CO[C@]12C(=O)CC[C@@]1(CO)[C@H]2/C(C)=C/CC=C(C)C` came in with an IC50 of 1780 nM. Turning to `CO[C@@H]1C(=O)CC[C@](O)(C=O)[C@H]1[C@@]1(C)O[C@@H]1CC=C(C)C` [FUMAGALONE], half-maximal inhibition in the test with AEC [2] (IC50) required 52 nM. Take `CO[C@]12C(=O)/C(=C/c3ccco3)C[C@@]1(CO)C2[C@@]1(C)O[C@@H]1CC=C(C)C` (stereo not given in full): the result (in test [4]; in the test on AEC [5]) was inactive.

`CO[C@]12C(=O)CC[C@@]1(C=O)C2[C@@]1(C)O[C@@H]1CC=C(C)C` (stereo not given in full): in the test with AEC [2], the 50% inhibitory concentration (IC50) came out at 370 nM.

For the compound `CO[C@]12C(=O)CC[C@@]1(CN1C(=O)c3ccccc3C1=O)C2[C@@]1(C)O[C@@H]1CC=C(C)C` (stereo not given in full), the outcome (in test [4]; in the test on AEC [5]) was inactive. In the case of `CO[C@@H]1[C@H](OC(=O)NC(=O)CCl)CC[C@]2(CO2)[C@H]1[C@@]1(C)O[C@@H]1CC=C(C)C` [O-CHLOROACETYLCARBAMOYLFUMAGILLOL], the outcome in the test with Mus musculus [6] and in the test on Mus musculus [7] was Active. The same compound yielded an IC50 with AEC [2] of 0.037 nM.

For the compound `CCOC(=O)CCCC/C=C/C[C@H]1O[C@]1(C)C1[C@]2(CO)CCC(=O)[C@]12OC` (stereo not given in full), the result (in test [4]; in the test on AEC [5]) was inactive. Take `CO[C@]12C(=O)CC[C@@]1(CO)C2C(C)CCC=C(C)C` (stereo not given in full): in the test on AEC [2], it took 4000 nM to reach half-maximal inhibition (IC50).

Take `COC[C@@]12CCC(=O)[C@]1(OC)C2[C@@]1(C)O[C@@H]1CC=C(C)C` (stereo not given in full): the outcome (in test [4]; with AEC [5]) was inactive. On to `CO[C@@]12C([C@@]3(C)O[C@@H]3CC=C(C)C)[C@]1(CO)CC[C@H]2O` (stereo not given in full), for which the outcome (in test [4]; in the test on AEC [5]) was inactive.

Source of the values: ChEMBL document CHEMBL1149336, “Fumarranol, a rearranged fumagillin analogue that inhibits angiogenesis in vivo” (J Med Chem, 2006).
